Sampled rows, rich in hits. Any-hit rate of the full collection: about 11%.
Htt clearance = clearance of mutant huntingtin inclusions, primary screen, imaging, HeLa Exon1htt(103Q)mCFP, confocal imaging; inhibition, % at 1.5 µM; aggregate imaging; zero = plate's median compound well; AID 853, 2007; actives 0.42% (n = 47,000);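 active = inhibition of aggregate fluorescence above about 70%, also judged a hit by eye on the cell image, limit read from the data, passing the limit was not always enough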;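 note: cells exposed to compound for three days before fixation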
RORA act = activators of orphan receptor RORA, primary screen, cell-based, luminescence | CHO-K1 Gal4-RORA LBD luciferase reporter; percent increase over mock-subtracted basal signal | activation, % at 10 µM | actives 1.5% (n = 65,000);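 active = activation above the mean of all tested compounds plus 3 SD, cut at about 49% in these data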;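 note: 0% = DMSO-treated RORA cells and 100% = added signal equal to DMSO minus mock-transfected cells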
M1 agonist = M1 muscarinic receptor agonists, primary screen, CHO-M1 cells, Fluo-4 calcium, agonist mode; Muscarinic acetylcholine receptor M1; Fluo-4 calcium fluorescence; stronger effect = higher value; B-score at 10 µM; actives 3% (n = 64,000);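 active = fluorescence rise, raw or as B-score row- and column-corrected plate score, outside the 99.7% band of its plate's samples, either direction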
D1 mod = D1 CRE-luciferase signal change, two-sided – cell-based, HEK293 D1, dopamine EC30, D1 allosteric modulator project, primary screen; actives 5.9% (n = 58,000); D(1A) dopamine receptor (Homo sapiens), P21728; dopamine EC30 potentiation; actives deviate in either direction; B-score at 10 µM; AID 641, 2007;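 active = luminescence count or its row- and column-corrected plate score outside the 99.7% band of the plate's sample wells, on either side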
Target sequence (P21728 whole entry, looked up): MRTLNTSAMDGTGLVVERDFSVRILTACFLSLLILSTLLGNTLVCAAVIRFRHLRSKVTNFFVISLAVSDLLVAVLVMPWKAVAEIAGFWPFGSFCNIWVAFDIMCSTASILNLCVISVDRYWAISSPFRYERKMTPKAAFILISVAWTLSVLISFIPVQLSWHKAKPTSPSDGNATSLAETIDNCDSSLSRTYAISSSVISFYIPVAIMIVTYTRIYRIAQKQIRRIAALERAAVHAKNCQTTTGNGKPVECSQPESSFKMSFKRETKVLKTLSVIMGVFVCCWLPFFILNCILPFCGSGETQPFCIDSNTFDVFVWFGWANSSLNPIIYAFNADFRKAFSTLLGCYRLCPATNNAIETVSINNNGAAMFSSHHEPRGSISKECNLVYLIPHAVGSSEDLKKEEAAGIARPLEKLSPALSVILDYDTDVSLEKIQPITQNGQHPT
M1 antag = antagonists of rat M1 muscarinic receptor | actives 3.4% (n = 64,000) | CHO-M1 cells, Fluo-4 calcium, ACh EC80 antagonist mode; stronger effect = lower value | Muscarinic acetylcholine receptor M1 (Rattus norvegicus), P08482 | B-score at 10 µM | AID 628, 2007;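 active = calcium fluorescence response, raw or row-and-column corrected B-score, differing from the plate sample mean either way at a set confidence level, mostly lower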
SF1 activator = activators of human SF-1, primary screen, cell-based, CHO-K1, Gal4-SF-1 LBD, luciferase luminescence; activation, % at 10 µM; actives 1.9% (n = 65,000); CHO-K1 Gal4-SF-1 LBD luciferase reporter; % increase over DMSO SF-1-specific signal; Steroidogenic factor 1 (Homo sapiens), Q13285;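 active = activation above the mean activation of all tested compounds plus 3 SD, cut at about 50% in these data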
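System: CHO-K1 cells with Gal4–hSF-1 LBD chimera plus Gal4-driven luciferase; quantity: 4,000 CHO-K1 cells per well; compound: one dose, 10 µM compound, 1% DMSO; times: 20 h compound treatment, 37 °C; measured by: SteadyLite luciferase luminescence; read-out: percent activation versus DMSO; benchmarks: DMSO and mock-transfected background; replicates: one test per compound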
M1 antag confirm = rat M1 muscarinic receptor antagonists, confirmation, CHO cells, Fluo-4 calcium, duplicate; shares compounds with M1 antag; ACh EC80 antagonism; stronger effect = lower value; calcium response (max-min fluorescence) at 10 µM; actives 43% (n = 1,700);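 active = calcium response below the same-plate mean of wells given acetylcholine alone at its 80%-effect dose, minus 3 SD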;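 note: raw fluorescence intensity difference in arbitrary instrument units and not normalized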
mGluR4 antag = human mGluR4 response to M1 antagonist hits, M1 allosteric modulator project, cell-based, antagonist mode, secondary assay 1; shares compounds with M1 antag; CHO-mGluR4 calcium flux, Fluo-4 fluorescence, glutamate EC80; stronger effect = lower value; fluorescence response (max-min) at 10 µM; actives 0.9% (n = 1,700); AID 678, 2007;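 active = fluorescence response below the plate's average for near-maximal glutamate wells, less 3 SD of those wells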;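 note: raw unnormalized fluorescence span taken in the window right after glutamate addition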
Numbers without * were called inactive; x = not tested or not shown.

SMILES	Htt clearance	RORA act	M1 agonist	D1 mod	M1 antag	SF1 activator	M1 antag confirm	mGluR4 antag
COc1ccc2nc(NC(=O)c3cnccn3)sc2c1	x	19	-1.9	-4.9*	-2.7*	-4	616	171
CCOC(=O)N1CCN(C(=O)c2oc3ccc(S(=O)(=O)N4CCCCCC4)cc3c2C)CC1	x	14	-0.15	-0.74	-2*	8	598	236
CC(C)n1c2ccccc2c2nc3ccccc3nc21	x	13	0.1	2.4	0.079	-10	x	x
CN(C)S(=O)(=O)N1CCN(CC(O)COc2ccc(C(=O)c3ccccc3)cc2)CC1 (configuration not stated)	-38	-28	-0.93	-0.72	-0.62	5	x	x
CN(C)c1ccc(NC(=O)Cn2c(=O)n(Cc3ccccc3)c(=O)c3ccccc32)cc1	x	-30	-1.1	0.014	0.11	-8	x	x
CCC(=O)c1ccc(OCC(O)CN2CCN(S(=O)(=O)N3CCCCC3)CC2)cc1 (configuration not stated)	x	-7	-0.92	0.57	0.29	6	x	x
CCN(CC)S(=O)(=O)c1cccc(C(=O)NC(C(=O)Nc2nnc(C3CC3)s2)C(C)C)c1 (configuration not stated)	x	2	-0.059	x	-2.6*	-3	544	256
COC(=O)c1[nH]c2cc(OC)ccc2c1N	x	4	-0.62	-0.28	-0.33	16	x	x
CCOC(=O)N1CCC(NC2CCCCCCC2)CC1	15	-9	-0.23	-0.77	-11*	-12	100*	219
COCCNc1nc(SCC(=O)N2CCN(c3ccccc3OC)CC2)nc2ccccc12	x	-8	6.2	0.2	-3.4*	-4	503*	222
COC(=O)Cc1[nH]nc2c1C(c1cccc(OC)c1OC)C(C#N)=C(N)O2 (configuration not stated)	x	-19	-0.11	0.007	-0.017	-6	x	x
Cc1ccc(C2CC(=O)c3cnc(N4CCN(c5ccccc5)CC4)nc3C2)cc1 (configuration not stated)	x	6	-1.7	-0.78	-5.8*	5	622	240
CCSc1nnc(NC(=O)CSc2nc3c(c(=O)n2CCOC)SC(C)C3)s1 (configuration not stated)	x	2	-0.74	-0.0046	0.0018	-11	x	x
Nc1ccc(C(=O)c2ccccc2C(=O)O)cc1Cl	-19	2	1.2	0.83	-0.18	11	x	x
CCCc1[nH]nc2c1C(Cc1ccccc1)C(C#N)=C(N)O2 (configuration not stated)	33	-19	0.3	0.0066	-2.2*	4	642	239
Cc1ccc(OCC(=O)Nn2c(C)nc3ccccc3c2=O)c(C(C)C)c1	6	x	x	x	x	x	x	x
CN1CCN(C(=O)c2ccc(CN3CCOCC3)cc2)CC1	-92	-11	0.11	0.46	0.48	-10	x	x
CCn1c(N)nc2ccccc21	x	10	-1.1	-0.33	-2.5*	19	706	160
CCN1C=C(Cc2cccs2)C2=C(C1)C(c1cccs1)C(C#N)=C(N)O2 (configuration not stated)	28	-10	2.8	-1.8	-3.8*	2	514	170*
CN1C=CC2=C(C#N)C(N)C(C#N)(C#N)[C@H](c3ccccc3)[C@H]2C1 (some centres not stated)	25	x	x	x	x	x	x	x
COc1ccc2c(C)c(Cl)c(=O)oc2c1	-11	4	0.44	2.8	-0.15	12	x	x
Cc1ccc(Cn2nnc3c(=O)n(CC(=O)N4CCN(c5ccccc5)CC4)cnc32)cc1	x	-17	-2.5	-0.42	-4.7*	12	656	205
CCC(CC)C(=O)NCCc1cc2c(C)ccc(C)c2[nH]c1=O	x	-3	-2.2	-0.22	-0.39	10	x	x
CNc1nc(N)c(C(=O)C(C)(C)C)s1	12	10	1.2	x	-1.8*	7	599	260
CN(Cc1nc(-c2ccncc2)no1)S(=O)(=O)c1ccc(Cl)cc1	-2	-8	-0.36	1.3	-1.7	-16	x	x
SMILES	Htt clearance	RORA act	M1 agonist	D1 mod	M1 antag	SF1 activator	M1 antag confirm	mGluR4 antag
Cc1cc(C(=O)CSc2nnc(NCc3ccccc3)s2)c(C)n1C	x	6	-0.38	0.13	-3.5*	23	488	249
CCN1CCc2nc(SCC(=O)Nc3ccc(OC)cc3)c(C#N)cc2C1	x	-7	-0.046	x	-0.73*	-5	511	219
Cc1cc(C(=O)OCC(=O)Nc2ccc(F)cc2F)c(C)o1	48	11	0.98	x	0.18	-9	x	x
COc1ccc(N(C(=O)Nc2ccc(Cl)cc2)C2=NCCC2)cc1	x	0	-0.61	0.35	-0.37	1	x	x
O=C(Cc1c(O)c2ccccc2[nH]c1=O)NC1CCCCCC1	x	-1	-0.28	0.14	-0.74	-22	x	x
Cc1nc2c(o1)CCc1ccccc1C2N1CCN(C)CC1 (configuration not stated)	5	-7	-0.62	x	-15*	-9	20*	254
CSc1nc2ccc3nc(NC(=O)c4ccc(Cl)s4)sc3c2s1	-17	x	x	x	x	x	x	x
CC(=O)c1ccc(C(C)(C)c2ccc(C(C)=O)s2)s1	x	-9	-0.01	-0.2	-2.6*	-9	518*	263
CC(O)(C#CCN1CCCC1)c1ccccc1 (configuration not stated)	x	4	-0.93	-0.29	-2.3*	-20	493	212
C=CCn1c(SCc2nc3ccccc3[nH]2)nnc1-c1ccncc1	x	16	-0.45	0.74	-16*	6	643	243
COc1cccc(-n2ccnc2SCC(=O)NCc2ccccc2)c1	-37	7	0.093	1.5	-2.7*	2	528	191
CCOc1ccc(C(=O)Nc2ccc(N3CCN(C)CC3)cc2)cc1Br	-5	-1	-0.72	-6.4*	-3.5*	-16	361*	242
COc1ccc(S(=O)(=O)N(C)CC(=O)N2CCN(C)CC2)cc1C	-16	-1	-1.1	-0.55	-1.9*	17	685	226
CN1CCN(c2ccc(Cl)cc2NS(=O)(=O)c2ccccc2Cl)CC1	-23	15	-1.1	-1.3	-3.6*	26	345*	261
